Reference: ChEMBL document CHEMBL4177582, “Modifications of flexible nonyl chain and nucleobase head group of (+)-erythro-9-(2's-hydroxy-3's-nonyl)adenine [(+)-EHNA] as adenosine deaminase inhibitors” (Bioorg Med Chem, 2017)

Key:
[1] = Half life in Wistar rat at 1 mg/kg, iv after 0.25 to 24 hrs by LC/MS/MS method; type: ADME, organism-based; conditions: in vivo
Method in brief: (§1)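 Male Wistar rats were given a single intravenous dose. The vehicle was NMP 10%, PEG-300 15%, and 0.1M ammonium acetate buffer q.s. (pH 3). Plasma concentration–time profiles were used to derive AUC0-t, Vss, clearance (mL/min/kg) and t1/2.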

[2] = Drug metabolism in mouse liver microsomes assessed as drug recovery pre-incubated at 37 degC for 5 mins before NADPH addition and measured after 30 mins by LC/MS/MS method; type: ADME, microsome; conditions: read-out: Drug recovery
[3] = Drug metabolism in mouse liver microsomes assessed as metabolic turnover rate per 0.125 mg/ml protein pre-incubated at 37 degC for 5 mins before NADPH addition and measured after 30 mins by LC/MS/MS method; type: ADME, microsome; conditions: 0.5 h
[4] = Drug metabolism in rat liver microsomes assessed as drug recovery pre-incubated at 37 degC for 5 mins before NADPH addition and measured after 30 mins by LC/MS/MS method; type: ADME, microsome; conditions: read-out: Drug recovery
[5] = Half life in human liver microsomes pre-incubated at 37 degC for 5 mins before NADPH addition and measured after 30 mins by LC/MS/MS method; type: ADME, microsome
[6] = Drug metabolism in human liver microsomes assessed as drug recovery pre-incubated at 37 degC for 5 mins before NADPH addition and measured after 30 mins by LC/MS/MS method; type: ADME, microsome; conditions: read-out: Drug recovery
[7] = Clearance in Wistar rat at 1 mg/kg, iv after 0.25 to 24 hrs by LC/MS/MS method; type: ADME, organism-based; conditions: in vivo; method in brief: as §1
[8] = Drug metabolism in mouse liver microsomes assessed as drug recovery pre-incubated at 37 degC for 5 mins measured after 30 mins in absence of NADPH by LC/MS/MS method; type: ADME, microsome; conditions: read-out: Drug recovery
[9] = Drug metabolism in rat liver microsomes assessed as metabolic turnover rate per 0.125 mg/ml protein pre-incubated at 37 degC for 5 mins before NADPH addition and measured after 30 mins by LC/MS/MS method; type: ADME, microsome; conditions: 0.5 h
[10] = Drug metabolism in human liver microsomes assessed as drug recovery pre-incubated at 37 degC for 5 mins measured after 30 mins in absence of NADPH by LC/MS/MS method; type: ADME, microsome; conditions: read-out: Drug recovery
[11] = Drug metabolism in human liver microsomes assessed as metabolic turnover rate per 0.125 mg/ml protein pre-incubated at 37 degC for 5 mins before NADPH addition and measured after 30 mins by LC/MS/MS method; type: ADME, microsome; conditions: 0.5 h
[12] = AUC (0 to t) in Wistar rat at 1 mg/kg, iv after 0.25 to 24 hrs by LC/MS/MS method; type: ADME, organism-based; set-up: dose 1 mg/kg, time 0.25-24 hr, route intravenous; conditions: in vivo; method in brief: as §1
[13] = Volume of distribution at steady state in Wistar rat at 1 mg/kg, iv after 0.25 to 24 hrs by LC/MS/MS method; type: ADME, organism-based; conditions: in vivo, read-out: Vdss; method in brief: as §1
[14] = target: T1, Adenosine deaminase (Bos taurus, UniProt P56658); experiment: Inhibition of bovine adenosine deaminase pre-incubated for 5 mins before adenosine addition; conditions: read-out: Ki
T1 sequence (P56658 whole entry): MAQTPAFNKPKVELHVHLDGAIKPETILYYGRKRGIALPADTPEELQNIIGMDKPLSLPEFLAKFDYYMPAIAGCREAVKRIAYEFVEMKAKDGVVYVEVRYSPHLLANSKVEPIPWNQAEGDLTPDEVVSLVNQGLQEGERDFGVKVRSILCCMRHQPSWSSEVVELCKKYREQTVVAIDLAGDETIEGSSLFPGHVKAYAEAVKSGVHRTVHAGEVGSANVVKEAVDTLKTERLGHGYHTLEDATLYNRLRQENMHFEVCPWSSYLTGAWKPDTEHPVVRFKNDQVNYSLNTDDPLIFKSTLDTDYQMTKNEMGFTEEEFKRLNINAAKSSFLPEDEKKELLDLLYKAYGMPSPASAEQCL

[15] = Drug metabolism in rat liver microsomes assessed as drug recovery pre-incubated at 37 degC for 5 mins measured after 30 mins in absence of NADPH by LC/MS/MS method; type: ADME, microsome; conditions: read-out: Drug recovery
[16] = Half life in rat liver microsomes pre-incubated at 37 degC for 5 mins before NADPH addition and measured after 30 mins by LC/MS/MS method; type: ADME, microsome
[17] = Half life in mouse liver microsomes pre-incubated at 37 degC for 5 mins before NADPH addition and measured after 30 mins by LC/MS/MS method; type: ADME, microsome
[18] = Clearance in Wistar rat at 3 mg/kg, iv after 0.25 to 24 hrs by LC/MS/MS method; type: ADME, organism-based; conditions: in vivo; method in brief: as §1
[19] = AUC (0 to t) in Wistar rat at 3 mg/kg, iv after 0.25 to 24 hrs by LC/MS/MS method; type: ADME, organism-based; set-up: time upper 24 hr, dose 3 mg/kg, time lower 0.25 hr, route intravenous; conditions: in vivo; method in brief: as §1
[20] = Volume of distribution at steady state in Wistar rat at 3 mg/kg, iv after 0.25 to 24 hrs by LC/MS/MS method; type: ADME, organism-based; conditions: in vivo, read-out: Vdss; method in brief: as §1
[21] = Half life in Wistar rat at 3 mg/kg, iv after 0.25 to 24 hrs by LC/MS/MS method; type: ADME, organism-based; conditions: in vivo; method in brief: as §1
[22] = system: Rattus norvegicus; experiment: Clearance in Wistar rat at 1 mg/kg, iv after 1 hr by LC/MS/MS method; type: ADME, organism-based; conditions: in vivo, BLD = below limit of detection; method in brief: as §1
[23] = system: Rattus norvegicus; experiment: Plasma concentration in Wistar rat at 1 mg/kg, iv after 1 hr by LC/MS/MS method; type: ADME, organism-based; conditions: in vivo, BLD = below limit of detection; method in brief: as §1

Structure (SMILES)	remaining at 0.5 h [2] [%]	Drug metabolism [3] [nmol/min/mg]	remaining at 0.5 h [4] [%]	half-life [5] [min]	remaining at 0.5 h [6] [%]	remaining at 0.5 h [8] [%]	Drug metabolism [9] [nmol/min/mg]	remaining at 0.5 h [10] [%]	Drug metabolism [11] [nmol/min/mg]	AUC(0-t) [12] [µM·h]	Ki [14] [nM]	remaining at 0.5 h [15] [%]	half-life [16] [min]	half-life [17] [min]	clearance [18] [mL/min/kg]	AUC(0-t) [19] [µM·h]	Vd [20] [L/kg]	half-life [21] [min]	other results
C[C@H](O)[C@@H](CCc1cccc(C(F)(F)F)c1)n1cnc(C(N)=O)c1	89	0.04	87	> 30	79	93	0.04	94	0.06	1.42	5.9	92	> 30	> 30					half-life [1]: 56.4 min; clearance [7]: 33.3 mL/min/kg; Vd [13]: 2 L/kg
C[C@H](O)[C@@H](CCc1cccc(C(F)(F)F)c1)n1cnc2c(N)ncnc21	74	0.08	86	> 30	80	89	0.04	95	0.06		1.1	91	> 30	> 30	85	1.61	1.88	< 30	
C[C@H](O)[C@@H](CCc1ccc(C(F)(F)F)cc1)n1cnc2c(N)ncnc21	85	0.04	93	> 30	99	94	< 0.04	95	< 0.04		5.2	93	> 30	> 30	59	2.21	7.01	133	
CCCCCC[C@H]([C@H](C)O)n1cnc2c(N)ncnc21 [(+)-EHNA]										0.35	2.2								CL [22]: Bld; Cp [23]: Bld
